Assay outcomes as filed in PubChem BioAssay.
Most compounds without a hit are left out; they make up all but 0.75% or so of the library.
ASAP1 GAP inh: inhibitors of human ASAP1 ArfGAP activity | 0.19% of 360,000 active | Q9ULH1 | ASAP1-stimulated ARF1 GTP hydrolysis, GDP FP detection | AID 624377 | inhibition, % at 16.5 µM; in the data active = inhibition above about 25%;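 note: 0% = vehicle with enzyme and substrate and 100% = no enzyme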
Target sequence (Q9ULH1 325-724 limits assumed): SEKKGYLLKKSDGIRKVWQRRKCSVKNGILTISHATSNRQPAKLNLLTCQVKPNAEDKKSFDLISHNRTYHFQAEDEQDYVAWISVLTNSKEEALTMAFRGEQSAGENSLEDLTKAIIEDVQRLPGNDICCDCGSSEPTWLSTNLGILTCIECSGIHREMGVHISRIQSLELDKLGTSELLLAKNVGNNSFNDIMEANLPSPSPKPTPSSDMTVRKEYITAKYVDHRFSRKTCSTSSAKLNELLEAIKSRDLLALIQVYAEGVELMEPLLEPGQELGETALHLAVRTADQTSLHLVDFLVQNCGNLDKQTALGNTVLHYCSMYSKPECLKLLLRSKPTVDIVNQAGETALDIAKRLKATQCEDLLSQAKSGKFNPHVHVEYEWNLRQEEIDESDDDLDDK
ARFGAP1 inh: rat ARFGAP1 inhibition; Arfgap1-stimulated ARF1 GTP hydrolysis, GDP FP detection; inhibition, % at 16.5 µM; 0.26% of 360,000 active;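 active = inhibition above a per-plate limit, mean inhibition of low control wells plus 3 SD, cut at about 25% in these data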;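 note: 0% = DMSO wells with enzyme and 100% = wells lacking Arfgap1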
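System: truncated rat Arfgap1 GAP domain / Medium: HEPES-based buffer, pH 7.5 / Also added: N-terminally truncated human ARF1-GTP substrate / Incubation: enzyme reaction 120 min at 25 °C after 20 min preincubation / Measured by: FP of antibody-bound GDP Alexa 633 tracer, ex 620/em 688 nm / Replicates: singlicate, each compound tested once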
ZTA DNA inh: ZTA (EBV) inhibition in EBNA-1 counter-screen; 0.15% of 320,000 active; inhibition, % at 11 µM; P03206; ZTA-DNA binding, fluorescence polarization; in the data active = inhibition above about 33%
Target sequence (P03206 whole entry, looked up): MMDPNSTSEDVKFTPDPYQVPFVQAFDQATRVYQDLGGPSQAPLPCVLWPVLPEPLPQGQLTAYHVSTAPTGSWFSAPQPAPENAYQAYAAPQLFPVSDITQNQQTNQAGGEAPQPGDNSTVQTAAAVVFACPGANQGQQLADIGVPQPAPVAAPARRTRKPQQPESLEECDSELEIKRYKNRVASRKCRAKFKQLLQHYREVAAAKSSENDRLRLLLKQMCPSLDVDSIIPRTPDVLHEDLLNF
EBNA-1 inhibitor: blocks EBNA-1 binding to DNA | EBNA-1 DNA binding, fluorescence polarization | inhibition, % at 14.8 µM | 0.34% of 300,000 active; in the data active = inhibition above about 28%
Starred values were filed as active, the others as inactive; . = no result shown; + = active, no number.

SMILES | ASAP1 GAP inh | ARFGAP1 inh | ZTA DNA inh | EBNA-1 inhibitor
Cc1ccccc1NC(=O)CN1C(=O)N/C(=C\c2ccc(N3CCOCC3)c(F)c2)C1=O | 2.9 | 1.8 | 6.6 | 55.6*
Cc1ccc(Nc2nc3ccccc3n3nnnc23)cc1 | -3.6 | -0.4 | -1.6 | 34.2*
C[C@@H]1CN(c2ccc(N3CCNC[C@H]3C)cc2C#N)C[C@H](C)O1 | -3.7 | -3.8 | . | .
CCOC(=O)c1ccc(NC(=O)CSc2nnc(NC(=O)c3ccc(S(=O)(=O)N4CCOCC4)cc3)s2)cc1 | 8.0 | 3.4 | 6.5 | -3.7
C=CCN=c1scc(-c2ccccc2)n1/N=C/c1ccccn1 | -7.2 | -7.8 | 84.0* | 8.9
Cc1ccc(Nc2nc(-c3ccc(S(=O)(=O)N4CCOCC4)cc3)cs2)cc1Cl | 3.5 | 11.8 | -2.9 | 30.7*
Cc1c(C=O)c(=O)n(-c2ccccc2)n1C | -6.5 | -2.4 | + | +
COc1ccc2nc(NC(=O)CSc3nnc(N)s3)sc2c1 | 10.6 | -11.8 | 4.8 | 37.2*
CN1CCN(CCCNC(=O)c2ccc(/C=C3\Oc4ccccc4N(Cc4ccccc4F)C3=O)cc2)CC1 | -3.1 | 5.3 | 23.2 | 4.3
COc1ccc(-c2cc(C#N)nc(N3CCNCC3)n2)cc1 | 53.5* | 75.3* | 6.5 | 7.8
CCOC(=O)N1CCN(C2=C(NS(=O)(=O)c3ccc(Br)cc3)C(=O)c3ccccc3C2=O)CC1 | -3.1 | -0.8 | . | .
COc1ccc(CC(=O)NNc2ncnc3c2cnn3-c2ccc(C)cc2)cc1 | 1.7 | 1.5 | 2.6 | 96.9*
CCn1c(SCC(N)=O)nc2sc3c(c2c1=O)CCCC3 | -7.5 | -2.5 | 0.5 | 4.8
C=CC#CC[N+]1(CC#Cc2ccccc2)CCOCC1 | 86.8* | 96.7* | . | .
Cc1ccccc1C(=O)N[C@@H](Cc1cccnc1)C(=O)N1CCC[C@H]1C(=O)NCCc1ccccc1Cl | -10.6 | -10.1 | . | .
CCOC(=O)N1CCN(C2=C(NS(=O)(=O)c3ccccc3)C(=O)c3ccccc3C2=O)CC1 | 28.6* | 32.7* | 11.8 | 2.0
COC(=O)[C@]12C[C@H](CC(=O)N3CCC(c4ccccc4)CC3)C(=O)N(CCC3=CCCCC3)C1=C[C@H](COCc1ccccc1)O[C@@H]2C | -6.5 | 12.2 | . | .
C=CCN=c1scc(-c2ccc(F)cc2)n1/N=C/c1ccccn1 | -11.3 | 0.5 | 5.2 | -0.4
C/C(N)=C(/C#N)C(=O)CSc1nnc(COc2cc(C)ccc2C)o1 | -0.6 | -4.4 | 52.8* | 37.7*
COc1ccc(C2=NN(c3nc(-c4ccccc4)c(CC(=O)O)s3)C(c3ccco3)C2)cc1 (configuration not stated) | 1.1 | 2.5 | -5.8 | 39.9*
COC(=O)C1=C(C)N(Cc2ccccc2C(F)(F)F)C(=NCc2ccccc2C(F)(F)F)NC1c1cccc(F)c1 (configuration not stated) | -6.0 | 8.8 | . | .
CCCCc1c(-c2ccccc2OC)ncn1Cc1ccc(Cl)cc1Cl | -7.4 | -4.5 | . | .
N=C1/C(=C/c2ccc(-c3cccc(C(=O)O)c3)o2)C(=O)N=C2SC=C(c3ccccc3)N12 | -5.8 | -18.2 | 34.8* | 59.8*
COC(=O)[C@]12C[C@H](CC(=O)N3CCN(C(=O)c4ccco4)CC3)C(=O)N(Cc3ccc4c(c3)OCO4)C1=C[C@H](COCc1ccccc1)O[C@@H]2C | -11.0 | 4.5 | . | .
CC(C)(C)S(=O)(=O)N1Cc2cc(CO)ccc2[C@H]1CCO | -25.6 | 6.4 | . | .
SMILES | ASAP1 GAP inh | ARFGAP1 inh | ZTA DNA inh | EBNA-1 inhibitor
CCC(C)C(=O)Nc1nc(C)c(-c2csc(Nc3cc(OC)ccc3OC)n2)s1 (configuration not stated) | 2.5 | 10.6 | 14.2 | 5.5
C(#Cc1ccccc1)C[N+]1(CC#Cc2ccccc2)CCCC1 | 0.7 | 0.2 | 7.5 | 13.9
Cc1ccc2oc(-c3cccc(NC(=O)/C=C/c4cccc([N+](=O)[O-])c4)c3C)nc2c1 | 5.8 | 7.1 | 10.9 | 27.9*
CC(=O)c1cccc(N(C(=O)CNC(=O)c2ccco2)C(C(=O)NCC2CCCO2)c2ccccc2)c1 (configuration not stated) | 5.5 | -1.7 | 10.1 | 0.6
COc1cccc(N2CC(C(=O)Nc3nnc(SCC(=O)Nc4cc(C)on4)s3)CC2=O)c1 (configuration not stated) | 2.9 | 5.6 | 9.3 | 8.6
O=C(C(=O)N1CCC(CNS(=O)(=O)c2ccccc2)CC1)c1cc2ccccc2o1 | 3.4 | -6.1 | . | .
O=C(N/N=C/c1cccs1)c1cccc(S(=O)(=O)Nc2ccc(Cl)cc2)c1 | -4.3 | 5.1 | -8.7 | 5.5
CCCCCCCCN1C(=O)[C@@H](CC(=O)N2CCN(C(=O)OCC)CC2)C[C@@]2(C(=O)OC)C1=C[C@H](C(C)(C)C)O[C@@H]2C | 7.4 | -6.7 | . | .
CCOC(=O)c1ccc(N2CCN(c3ccc(F)cc3)CC2)c(NC(=O)Nc2cccc(OC)c2)c1 | 8.1 | -5.2 | -6.3 | 82.0*
COc1ccc(NC(=O)Nc2ccccc2OC)cc1 | -6.6 | 0.8 | -1.6 | -6.4
O=C(N/N=C/c1cccs1)c1cccc(NC(=O)c2ccc(Cl)cc2)c1 | 2.1 | -4.0 | 5.8 | 58.9*
COc1ccccc1C(=O)NCCC(=O)N1CCCC(C)C1 (configuration not stated) | 0.9 | 3.8 | -6.0 | -8.1
O=C(O)CCC1c2cc3c4cc2OC2Oc5cc6c(cc51)C(CCC(=O)O)c1cc5c7cc1OC(O6)c1cc6cc(c1)Oc1cc(cc(C(=O)O)c1)Oc1cc8cc(c1)C(Oc1cc(c(cc1C5CCC(=O)O)C3CCC(=O)O)OC(O4)c1cc(cc(c1)Oc1cc(cc(C(=O)O)c1)O8)Oc1cc(cc(C(=O)O)c1)Oc1cc(cc2c1)Oc1cc(cc(C(=O)O)c1)O6)O7 (configuration not stated) | . | . | 105.5* | 102.0*
Cc1ccc(NC(=O)CN2C(=O)N/C(=C/c3ccc(N4CCOCC4)cc3)C2=O)cc1 | -10.8 | -2.1 | -2.8 | -1.2
O=C(O)C1=CC(=C(c2ccc(O)c(C(=O)O)c2)c2ccc(O)c(C(=O)O)c2)C=CC1=O | . | . | 111.1* | 92.5*
N#Cc1ccc(CSc2nnc(NC(=O)c3ccc4ncsc4c3)s2)cc1 | 15.9 | 13.6 | 5.5 | 36.7*
Nc1cccc2nsnc12 | -8.8 | -4.9 | 7.7 | 1.5
CC1(C)C(/C=C/C=C/C=C/C=C2\N(CCCCS(=O)(=O)O)c3ccc4ccccc4c3C2(C)C)=[N+](CCCCS(=O)(=O)[O-])c2ccc3ccccc3c21 | . | . | 60.9* | 50.7*
Cc1ccc(C(=O)NCc2nnc(SCC(=O)Nc3sc4c(c3C#N)CCCC4)n2C)cc1 | 1.3 | 24.7* | -1.3 | 7.5
COC(=O)C1=C(C)N(Cc2ccc(C(F)(F)F)cc2)C(=NCc2cc(OC)c(OC)c(OC)c2)NC1c1cccc(Cl)c1 (configuration not stated) | -1.5 | -17.4 | . | .
COc1ccc(/C=N/NC(=O)c2ccc(Br)cc2)cc1Cn1cc(Cl)cn1 | 1.6 | -2.0 | 7.1 | 31.6*
COc1cccc2c1C(=O)c1c(O)c3c(c(O)c1C2=O)C[C@@](O)(C(=O)CO)C[C@@H]3OC1CC(N)C(O)C(C)O1 (some centres not stated) | -0.1 | 2.6 | . | .
COc1ccc(-c2cc(-c3cccs3)c(C#N)c(SCC(=O)NCc3ccccc3OC)n2)cc1 | -1.5 | -2.1 | -0.3 | -1.1
O=[N+]([O-])c1ccc2c(c1)CO[C@]21O[C@H](CCO)C[C@H](O)[C@H]1O | -5.8 | 7.2 | . | .
Cc1[nH][nH]c(=O)c1C(c1ccc(-c2ccc(C(=O)O)cc2)o1)c1c(C)[nH][nH]c1=O | -4.8 | 28.5* | . | .
Cc1ccc(S(=O)(=O)c2cn(CC(=O)Nc3ccccc3)c3ccc(F)cc3c2=O)cc1 | -3.4 | 19.9 | 0.1 | -11.4
C[C@H](CO)N1C[C@H](C)[C@@H](CN(C)C(=O)Nc2ccc(C(C)(C)C)cc2)OCc2cn(nn2)CCCC1=O | -15.2 | 1.4 | . | .
